KDM4C inh = blocks human GASC-1 (KDM4C) demethylase activity. AID 720574. GST-KDM4C 2-372, H3K9me3 peptide, LANCE TR-FRET. inhibition, % at 12.5 µM. actives 0.15% (n = 96,000). Q9H3R0;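 active = mean replicate inhibition above about 25%, with at least 55% of replicates also reaching it, limit read from the data, passing the limit was not always enough; inconclusive = only one of those two conditions met; inactive = neither condition met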
Target sequence (Q9H3R0 2-372 limits assumed): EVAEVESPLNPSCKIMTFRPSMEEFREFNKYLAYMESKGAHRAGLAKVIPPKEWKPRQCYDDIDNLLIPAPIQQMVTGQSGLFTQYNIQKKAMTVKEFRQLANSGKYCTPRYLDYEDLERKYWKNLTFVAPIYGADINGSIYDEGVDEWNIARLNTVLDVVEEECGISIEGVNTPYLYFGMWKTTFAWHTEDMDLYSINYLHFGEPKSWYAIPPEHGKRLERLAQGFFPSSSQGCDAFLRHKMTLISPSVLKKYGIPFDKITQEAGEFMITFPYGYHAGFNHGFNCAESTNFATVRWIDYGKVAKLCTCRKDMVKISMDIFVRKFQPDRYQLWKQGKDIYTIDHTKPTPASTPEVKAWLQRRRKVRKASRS
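System: N-terminal GST-fused human GASC-1 (KDM4C) fragment, residues 2-372; amount: enzyme final amount 10 nM; incubation: reaction 30 min RT, detection step 1 h RT; medium: HEPES buffer, pH 7.5, plus ascorbate; technique: LANCE TR-FRET, Eu antibody, ULight-streptavidin, EDTA, ex 340 nm, em 618/671 nm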
T cruzi growth-1 = blocks T. cruzi growth in NIH3T3 culture. actives 5.9% (n = 77,000). T. cruzi beta-gal in NIH3T3, GalScreen luminescence, 90 h. inhibition, % at 8.34 µM;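 active = mean inhibition above about 93%, with at least 55% of replicates each passing it, limit read from the data, passing the limit was not always enough; inconclusive = only one of those two conditions holds; inactive = neither condition holds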
IDH1 mut inh = IDH1 R132H (human) inhibition | IDH1 R132H reductase, diaphorase/resazurin fluorescence, 60 min | inhibition, % at 10 µM | actives 0.18% (n = 70,000) | AID 624101; in the data active = inhibition above about 34%; inconclusive = no clear call, values can overlap the other calls; inactive = below about 11%
T cruzi growth-2 = inhibitors of T. cruzi proliferation; inhibition, % at 8.35 µM; shares compounds with T cruzi growth-1; actives 72% (n = 5,600); T. cruzi beta-gal in NIH3T3, GalScreen luminescence, 90 h; AID 651739;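 active = mean replicate inhibition above about 95% and at least 55% of replicates individually reaching it, limit read from the data; inconclusive = only one of the two criteria is met; inactive = neither criterion is met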
T cruzi growth-3 = inhibitors of T. cruzi proliferation. shares compounds with T cruzi growth-1. T. cruzi beta-gal in NIH3T3, GalScreen luminescence, 90 h. inhibition, % at 2.09 µM. actives 21% (n = 5,600). AID 651740;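 active = mean inhibition above about 95%, with at least 55% of replicates also reaching it, limit read from the data; inconclusive = meets just one of the two conditions; inactive = meets neither condition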
3T3 cytotox = NIH/3T3 (mouse) viability loss; shares compounds with T cruzi growth-1; NIH/3T3 viability, CellTiter-Glo ATP luminescence, 90 h; cytotoxicity (signal decrease), % at 8.35 µM; actives 14% (n = 5,600); AID 651742;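 active = mean signal decrease across replicates above about 35% based on untreated-well scatter, with enough replicates individually passing, limit read from the data; inconclusive = no rule stated though some were filed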
NIH3T3 tox 2 = kills mouse NIH/3T3 fibroblasts; actives 56% (n = 5,600); inhibition, % at 24.9 µM; shares compounds with T cruzi growth-1; NIH/3T3 viability, CellTiter-Glo ATP luminescence, 90 h; AID 651744;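 active = mean loss of cell viability signal at or above a set limit, and enough replicates individually reaching it; inconclusive = meets only the mean limit or only the replicate share; inactive = meets neither condition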
Numbers stand for hits; n = inactive; u = inconclusive; x = not tested or not shown. This is one part of a sample in which hits are shown more often than they occur.

SMILES	KDM4C inh	T cruzi growth-1	IDH1 mut inh	T cruzi growth-2	T cruzi growth-3	3T3 cytotox	NIH3T3 tox 2
CN(C)CC(=O)N1[C@@H]2c3ccc(-c4cccc(F)c4)c(=O)n3C[C@@H]2[C@@H](CO)[C@@H]1C(=O)NC1CCC1	n	n	x	x	x	x	x
COc1ccc(-c2cc(C)nc(SCC(=O)N3c4ccccc4Sc4ccccc43)n2)cc1	x	x	n	x	x	x	x
COc1cc(/C=C/C(=O)CC(=O)/C=C/c2ccc(O)c(OC)c2)ccc1O	x	x	n	x	x	x	x
O=C(NCCCN1CCOCC1)C1CC(c2ccc(Cl)c(Cl)c2)=NO1 (centres undefined)	x	x	n	x	x	x	x
COc1ccc(C(=O)CSc2nnc(-c3ccccc3)n2-c2ccc(Br)cc2)cc1	x	x	n	x	x	x	x
C[C@H]1CN([C@@H](C)CO)C(=O)c2cc(NS(=O)(=O)c3ccc(Cl)cc3)ccc2O[C@H]1CN(C)Cc1ccc(C(=O)Nc2ccccc2N)cc1	n	n	x	x	x	x	x
CCn1c(SCC(=O)c2cccc([N+](=O)[O-])c2)nnc1-c1ccc(Cl)cc1	x	x	n	x	x	x	x
C/C=C/c1ccc2c(c1)O[C@H](CN(C)S(=O)(=O)c1ccccc1)[C@H](C)CN([C@@H](C)CO)S2(=O)=O	n	107	n	97	n	n	35
O=C(Cn1cc(C(=O)c2ccccc2F)c2ccccc21)Nc1cccc(C(F)(F)F)c1	x	x	n	x	x	x	x
O=C(CN1C(=O)c2cccc3cccc(c23)C1=O)NCC(O)c1ccccc1 (centres undefined)	x	x	n	x	x	x	x
C/C=C/c1ccc2c(c1)O[C@@H](CN(C)Cc1cncnc1)[C@@H](C)CN([C@@H](C)CO)S2(=O)=O	n	x	n	x	x	x	x
CCN(CC)CCSc1nnc2c3ccccc3n(CC)c2n1	x	x	n	x	x	x	x
CS(=O)(=O)N(CC(=O)Nc1ccc(F)cc1F)c1ccc(Br)cc1	x	x	n	x	x	x	x
C[C@H]1CN([C@@H](C)CO)C(=O)CCCn2nncc2CO[C@@H]1CN(C)Cc1ccc(C(=O)Nc2ccccc2N)cc1	n	102.7	x	110.9	n	n	n
O=C1C(=O)N(CCCn2ccnc2)C(c2cccs2)C1C(=O)c1cc2ccccc2o1 (centres undefined)	x	x	n	x	x	x	x
O=C(Cc1ccccc1)N1CC[C@H]2[C@H](CO)Nc3ccc(C#Cc4cccc(F)c4)cc3[C@H]21	n	x	x	x	x	x	x
CN(C)CC(=O)N1CCCCN2[C@H](C1)[C@H](c1ccc(/C=C/c3ccccc3)cc1)[C@@H]2CO	n	n	x	x	x	x	x
C[C@@H]1CN([C@@H](C)CO)S(=O)(=O)c2ccc(C3=CCCC3)cc2O[C@@H]1CN(C)C(=O)Nc1ccc2c(c1)OCO2	n	n	n	x	x	x	x
C/C=C/c1ccc2c(c1)O[C@@H](CN(C)Cc1cccnc1)[C@H](C)CN([C@H](C)CO)S2(=O)=O	n	107.5	n	n	n	51.8	65.0
COc1ccc(CN(C)C[C@H]2Oc3ccc(NC(=O)Nc4ccc5c(c4)OCO5)cc3CC(=O)N([C@H](C)CO)C[C@H]2C)cc1	n	99	n	110	n	n	n
O=C(Nc1cccc(F)c1)N[C@@H]1CC[C@H](CCNS(=O)(=O)c2cccc(Cl)c2)O[C@@H]1CO	n	153.4	n	n	n	n	n
O=C(O)[C@H]1[C@H](CO)[C@H]2Cn3c(ccc(/C=C/c4ccccc4)c3=O)[C@H]2N1Cc1ccc2c(c1)OCO2	n	127	x	n	n	n	63
CC(C)CC#Cc1ccc([C@H]2[C@H]3CN(C(=O)Nc4ccccc4)CCCCN3[C@H]2CO)cc1	n	101	x	98	n	n	83
C[C@H](CO)N1C[C@H](C)[C@H](CN(C)Cc2ccc(-c3ccccc3)cc2)Oc2ccc(NS(=O)(=O)c3cccs3)cc2C1=O	n	n	n	x	x	x	x
CCOC(=O)c1c(NC(=O)COc2ccccc2Cl)sc2c1CCCC2	x	x	n	x	x	x	x
SMILES	KDM4C inh	T cruzi growth-1	IDH1 mut inh	T cruzi growth-2	T cruzi growth-3	3T3 cytotox	NIH3T3 tox 2
Cc1noc(C)c1S(=O)(=O)N(C)C[C@H]1Oc2ccc(NS(=O)(=O)c3ccccc3)cc2CC(=O)N([C@@H](C)CO)C[C@@H]1C	n	n	n	x	x	x	x
COc1ccc(C#Cc2ccc3c(c2)O[C@H](CN(C)C(=O)NC2CCCCC2)[C@@H](C)CN([C@H](C)CO)S3(=O)=O)cc1	n	u	n	106	n	n	33
C[C@@H]1CCCCO[C@H](CN(C)C(=O)C2CCCCC2)[C@H](C)CN([C@H](C)CO)C(=O)c2cc(NC(=O)Nc3cccc4ccccc34)ccc2O1	n	117	x	105	113	n	n
C[C@H](CO)N1C[C@H](C)[C@@H](CN(C)Cc2ccc(Oc3ccccc3)cc2)Oc2ccc(NC(=O)Nc3ccccc3)cc2C1=O	n	n	x	x	x	x	x
CS(=O)(=O)N(CC(=O)Nc1ccc2c(c1)OCCO2)c1cc(Cl)c(Cl)cc1Cl	x	x	n	x	x	x	x
CO[C@H]1CN(C)C(=O)c2cc(NC(=O)Cc3ccccc3)ccc2OC[C@@H](C)NC[C@H]1C	x	n	n	x	x	x	x
O=C(CC1NCCNC1=O)Nc1ccc(F)cc1 (centres undefined)	x	x	n	x	x	x	x
COc1ccc(CN(C)C[C@H]2OCCCC[C@@H](C)Oc3ccc(NC(=O)Nc4ccccc4)cc3C(=O)N([C@H](C)CO)C[C@@H]2C)cc1	n	n	n	x	x	x	x
C[C@@H]1CCCCO[C@@H](CN(C)Cc2ccccc2)[C@@H](C)CN([C@@H](C)CO)C(=O)c2cc(NS(=O)(=O)c3ccccc3)ccc2O1	n	n	x	x	x	x	x
C[C@H](CO)N1C[C@H](C)[C@H](CN(C)Cc2ccc(Cl)c(Cl)c2)Oc2c(NC(=O)Nc3ccc(C(F)(F)F)cc3)cccc2C1=O	x	128	n	105	101	n	98
COc1ccccc1NC(=O)N1CCCCN2[C@H](C1)[C@H](c1ccc(C#CC3CC3)cc1)[C@@H]2CO	x	100.2	x	105.2	n	n	30.2
CCc1cccc(NC(=O)CSc2c(C)n[nH]c2C)c1	x	x	n	x	x	x	x
O=C(C[C@H]1CC[C@@H]2[C@H](COC[C@H](O)CN2S(=O)(=O)c2ccc(Cl)cc2)O1)NCc1ccc(Cl)c(Cl)c1	n	n	x	x	x	x	x
COc1cccc(NC(=O)C(C)N(c2cc(C)cc(C)c2)S(C)(=O)=O)c1 (centres undefined)	x	x	n	x	x	x	x
Cc1ccc(-c2ccc([C@@H]3[C@H](CO)N4CCCCN(C(=O)c5ccc(F)cc5)C[C@@H]34)cc2)cc1	n	110.5	x	97.9	n	u	103.3
C[C@H](CO)N1C[C@H](C)[C@H](CN(C)CC2CC2)OCCCC[C@H](C)Oc2ccc(NC(=O)C3CCCCC3)cc2C1=O	n	x	n	x	x	x	x
Cc1ccc(-c2ccc3c(c2)O[C@@H](CN(C)Cc2ccccc2)[C@@H](C)CN([C@@H](C)CO)S3(=O)=O)cc1	n	124.0	n	95.6	107.0	n	103.7
C[C@@H]1CN([C@@H](C)CO)S(=O)(=O)c2ccc(C3=CCCC3)cc2O[C@@H]1CN(C)Cc1cccc(C(=O)O)c1	n	n	n	x	x	x	x
O=C(Nc1ccccc1F)N1CCCCN2[C@@H](CO)[C@H](c3ccc(-c4cccnc4)cc3)[C@@H]2C1	n	102	x	106	n	n	34
O=C(Nc1cc(Cl)cc(Cl)c1)N[C@@H]1CC[C@H](CCNS(=O)(=O)c2cccc(F)c2)O[C@@H]1CO	n	n	n	x	x	x	x
